Here are results for one compound from PMC8721857 (Oncology Letters, 2021).

One assay relates to A2780 cells. The assay is described as follows: Colony formation assay, A2780. The assay is classed as cell-based. A digest of the protocol: (§1)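 A2780 (1×10^3) or A2780cis (2×10^3) cells were seeded per 3.5-cm dish and grown 24 h. They were exposed 72 h to test compound or cisplatin at 1X or 2X IC50, then PBS-washed. Fresh medium followed for 5 days at 37°C. Staining was 0.5% crystal violet in 25% methanol, 10 min RT. Clusters of ≥50 cells were counted by microscope. Colonies expressed as % of control.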

Another assay has as its system A2780cis cells. The assay is described as follows: Colony formation assay, A2780cis. The assay is classed as cell-based. A digest of the protocol: as §1
Setting [1] is: IC50 and 2X IC50 concentrations, 72 h treatment, vs control.

On to `N.N.[Cl][Pt][Cl]` [cisplatin], for which the colony formation result in the assay on A2780 cells (setting [1]) and in the assay with A2780cis cells (setting [1]) was “almost completely inhibited” each time. Also, the “cells per colony after treatment (unable to divide)” value in the assay on A2780 cells (colony formation assay) and in the assay on A2780cis cells (colony formation assay) was 3–5 cells/colony in each case.
